According to ChEMBL document CHEMBL4130520 (ACS Med Chem Lett, 2017):
Converted amounts (≈) assume the structure as drawn.

Legend:
[1] = test system: Mycobacterium tuberculosis; test: Antitubercular activity against Mycobacterium tuberculosis H37Rv after 4 days by MABA method; type: functional; details: 96 h
Summary of the method: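 Aerobic culture of H37Rv in microplate Alamar blue assay. MIC90 taken as the minimum concentration giving 90% growth inhibition. Each value is the mean of at least two independent determinations. Most compounds were tested as RS,SR diastereomer mixtures; a few were tested only as the pure R,S enantiomer.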

[2] = biological target: Voltage-gated inwardly rectifying potassium channel KCNH2 (Homo sapiens, UniProt Q12809); test: Inhibition of human ERG
Voltage-gated inwardly rectifying potassium channel KCNH2, sequence (Q12809 whole entry): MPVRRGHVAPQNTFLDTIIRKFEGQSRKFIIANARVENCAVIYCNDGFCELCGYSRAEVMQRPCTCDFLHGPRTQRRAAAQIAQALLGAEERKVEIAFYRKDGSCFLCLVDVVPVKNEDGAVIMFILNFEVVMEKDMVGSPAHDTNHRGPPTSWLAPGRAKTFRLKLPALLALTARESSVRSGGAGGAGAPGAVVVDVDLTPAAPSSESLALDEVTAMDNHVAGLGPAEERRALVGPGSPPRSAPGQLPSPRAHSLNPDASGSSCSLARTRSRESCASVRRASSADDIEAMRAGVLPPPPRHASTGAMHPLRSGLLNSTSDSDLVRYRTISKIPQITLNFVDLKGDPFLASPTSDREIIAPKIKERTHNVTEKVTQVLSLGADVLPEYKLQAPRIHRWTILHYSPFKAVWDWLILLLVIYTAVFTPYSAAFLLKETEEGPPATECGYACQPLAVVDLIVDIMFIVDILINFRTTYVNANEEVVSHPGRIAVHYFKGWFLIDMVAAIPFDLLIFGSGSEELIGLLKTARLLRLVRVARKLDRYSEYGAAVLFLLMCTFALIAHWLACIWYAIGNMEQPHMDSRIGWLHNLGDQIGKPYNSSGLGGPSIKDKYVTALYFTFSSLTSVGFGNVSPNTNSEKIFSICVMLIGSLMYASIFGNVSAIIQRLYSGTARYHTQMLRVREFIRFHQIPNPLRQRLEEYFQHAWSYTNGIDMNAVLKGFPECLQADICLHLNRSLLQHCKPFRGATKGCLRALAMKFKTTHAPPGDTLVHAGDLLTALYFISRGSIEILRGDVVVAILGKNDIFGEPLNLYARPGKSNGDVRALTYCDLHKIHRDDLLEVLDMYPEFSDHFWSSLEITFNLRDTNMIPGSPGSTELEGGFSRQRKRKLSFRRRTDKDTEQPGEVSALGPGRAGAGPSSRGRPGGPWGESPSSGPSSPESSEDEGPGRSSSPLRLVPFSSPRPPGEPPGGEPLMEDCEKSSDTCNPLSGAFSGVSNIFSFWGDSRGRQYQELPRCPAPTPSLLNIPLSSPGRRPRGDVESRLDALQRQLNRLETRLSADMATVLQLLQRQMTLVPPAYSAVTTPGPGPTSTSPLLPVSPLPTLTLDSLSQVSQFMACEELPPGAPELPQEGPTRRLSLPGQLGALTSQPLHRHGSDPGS

SMILES	MIC90 [1]	IC50 [2]
COc1cccc(C(c2cc3cc(F)ccc3nc2OC)C(O)(CCN(C)C)c2cccc(OC(F)(F)F)c2)c1F (stereo not given)	0.21 µg/mL (≈ 0.364 µM)	–
COc1cccc(C(c2cc3cc(C#N)ccc3nc2OC)C(O)(CCN(C)C)c2cccc(OC)c2OC)c1OC (stereo not given)	0.34 µg/mL (≈ 0.595 µM)	–
COc1cccc([C@@H](c2cc3cc(N4CCS(=O)(=O)CC4)ccc3nc2OC)[C@@](O)(CCN(C)C)c2cccc(F)c2)c1F	> 5 µg/mL	–
COc1nc2ccc(OC(F)(F)F)cc2cc1C(c1ccccc1)C(O)(CCN(C)C)c1cccc2ccccc12 (stereo not given)	0.24 µg/mL (≈ 0.428 µM)	–
CO/N=C/c1ccc2nc(OC)c([C@@H](c3ccccc3)[C@](O)(CCN(C)C)c3cccc4ccccc34)cc2c1	0.21 µg/mL (≈ 0.394 µM)	2.2 µM
COc1cccc(C(O)(CCN(C)C)C(c2cc3cc(C#N)ccc3nc2OC)c2cccc(OC)c2F)c1 (stereo not given)	0.09 µg/mL (≈ 0.17 µM)	–
COc1cccc(C(c2cc3cc(N4CCNCC4)ccc3nc2OC)C(O)(CCN(C)C)c2cccc(OC(F)(F)F)c2)c1F (stereo not given)	0.66 µg/mL (≈ 1.03 µM)	–
COc1cccc(C(c2cc3cc(Cl)ccc3nc2OC)C(O)(CCN(C)C)c2cccc(OC)c2OC)c1OC (stereo not given)	0.25 µg/mL (≈ 0.43 µM)	–
COc1cccc(C(c2cc3cc(N4CCOCC4)ccc3nc2OC)C(O)(CCN(C)C)c2cccc(OC(F)(F)F)c2)c1F (stereo not given)	0.14 µg/mL (≈ 0.218 µM)	–
COc1nc2ccc(C3CC3)cc2cc1C(c1ccccc1)C(O)(CCN(C)C)c1cccc2ccccc12 (stereo not given)	0.13 µg/mL (≈ 0.252 µM)	–
COc1cccc(C(O)(CCN(C)C)C(c2cc3cc(Br)ccc3nc2OC)c2cccc(OC)c2F)c1 (stereo not given)	0.1 µg/mL (≈ 0.171 µM)	–
COc1nc2ccc(N3CC4(COC4)C3)cc2cc1[C@@H](c1ccccc1)[C@@](O)(CCN(C)C)c1cccc2ccccc12	0.71 µg/mL (≈ 1.24 µM)	–
COc1nc2ccc(NC3CCC3)cc2cc1[C@@H](c1ccccc1)[C@@](O)(CCN(C)C)c1cccc2ccccc12	0.48 µg/mL (≈ 0.88 µM)	–
COc1cccc(C(c2cc3cc(Br)ccc3nc2OC)C(O)(CCN(C)C)c2cccc(C)c2)c1F (stereo not given)	0.04 µg/mL (≈ 0.0705 µM)	–
COc1nc2ccc(C)cc2cc1C(c1ccccc1)C(O)(CCN(C)C)c1cccc2ccccc12 (stereo not given)	1.74 µg/mL (≈ 3.55 µM)	–
COc1nc2ccc(C(=O)N(C)C)cc2cc1C(c1ccccc1)C(O)(CCN(C)C)c1cccc2ccccc12 (stereo not given)	2.2 µg/mL (≈ 4.02 µM)	6.3 µM
COc1nc2ccc(N(C)S(=O)(=O)N(C)C)cc2cc1[C@@H](c1ccccc1)[C@@](O)(CCN(C)C)c1cccc(F)c1	5 µg/mL (≈ 8.61 µM)	–
CCc1ccc2nc(OC)c(C(c3ccccc3)C(O)(CCN(C)C)c3cccc4ccccc34)cc2c1 (stereo not given)	0.23 µg/mL (≈ 0.456 µM)	–
COc1cccc([C@H](c2cc3cc(N4CCS(=O)(=O)CC4)ccc3nc2OC)[C@@](O)(CCN(C)C)c2cccc(F)c2)c1OC	> 5 µg/mL	–
COc1nc2ccc(Cl)cc2cc1C(c1cccc(F)c1)C(O)(CCN(C)C)c1cccc(OC(F)(F)F)c1 (stereo not given)	0.09 µg/mL (≈ 0.16 µM)	–
COc1nc2ccc(I)cc2cc1C(c1ccccc1)C(O)(CCN(C)C)c1cccc2ccccc12 (stereo not given)	0.2 µg/mL (≈ 0.332 µM)	–
COc1nc2ccc(C(=O)O)cc2cc1C(c1ccccc1)C(O)(CCN(C)C)c1cccc2ccccc12 (stereo not given)	> 6.7 µg/mL	10 µM
COc1cccc(C(c2cc3cc(C#N)ccc3nc2OC)C(O)(CCN(C)C)c2cccc(Cl)c2)c1F (stereo not given)	0.13 µg/mL (≈ 0.243 µM)	–
COc1cccc(C(c2cc3cc(Br)ccc3nc2OC)C(O)(CCN(C)C)c2cccc(OC(F)(F)F)c2)c1OC (stereo not given)	0.09 µg/mL (≈ 0.139 µM)	–
COc1cccc([C@H](c2cc3cc(N4CC[S+]([O-])CC4)ccc3nc2OC)[C@@](O)(CCN(C)C)c2cccc(F)c2)c1OC	4.8 µg/mL (≈ 7.72 µM)	–

SMILES	MIC90 [1]	IC50 [2]
COc1cccc(C(c2cc3cc(Br)ccc3nc2OC)C(O)(CCN(C)C)c2cccc(F)c2)c1OC (stereo not given)	0.04 µg/mL (≈ 0.0686 µM)	–
COc1cccc(C(c2cc3cc(C#N)ccc3nc2OC)C(O)(CCN(C)C)c2cccc(OC(F)(F)F)c2)c1OC (stereo not given)	0.21 µg/mL (≈ 0.353 µM)	–
COc1nc2ccc(N)cc2cc1C(c1ccccc1)C(O)(CCN(C)C)c1cccc2ccccc12 (stereo not given)	1.9 µg/mL (≈ 3.86 µM)	–
COc1cccc([C@@H](c2cc3cc(SC)ccc3nc2OC)[C@@](O)(CCN(C)C)c2cccc(F)c2)c1F	0.13 µg/mL (≈ 0.241 µM)	–
COc1cccc([C@@H](c2cc3cc(N4CCSCC4)ccc3nc2OC)[C@@](O)(CCN(C)C)c2cccc(F)c2)c1F	0.19 µg/mL (≈ 0.32 µM)	–
COc1nc2ccc(Cl)cc2cc1C(c1ccccc1)C(O)(CCN(C)C)c1cccc2ccccc12 (stereo not given)	0.71 µg/mL (≈ 1.39 µM)	6.9 µM
COc1cccc(C(c2cc3cc(Br)ccc3nc2OC)C(O)(CCN(C)C)c2cccc(OC)c2OC)c1OC (stereo not given)	0.2 µg/mL (≈ 0.32 µM)	–
COc1cccc(C(c2cc3cc(Br)ccc3nc2OC)C(O)(CCN(C)C)c2cccc(Cl)c2)c1F (stereo not given)	0.07 µg/mL (≈ 0.119 µM)	–
COc1nc2ccc(N(C)S(=O)(=O)c3ccccc3)cc2cc1[C@@H](c1ccccc1)[C@@](O)(CCN(C)C)c1cccc(F)c1	4.1 µg/mL (≈ 6.68 µM)	–
COc1cccc(C(c2cc3cc(C#N)ccc3nc2OC)C(O)(CCN(C)C)c2cccc(F)c2)c1OC (stereo not given)	0.17 µg/mL (≈ 0.321 µM)	–
C=Cc1ccc2nc(OC)c(C(c3ccccc3)C(O)(CCN(C)C)c3cccc4ccccc34)cc2c1 (stereo not given)	1.9 µg/mL (≈ 3.78 µM)	–
COc1cccc(C(c2cc3cc(Br)ccc3nc2OC)C(O)(CCN(C)C)c2cccc(OC(F)(F)F)c2)c1F (stereo not given)	0.09 µg/mL (≈ 0.141 µM)	–
COc1cccc(C(c2cc3cc(N4CC5(COC5)C4)ccc3nc2OC)[C@@](O)(CCN(C)C)c2cccc(F)c2)c1F (single isomer, unassigned)	0.51 µg/mL (≈ 0.865 µM)	–
COc1nc2ccc(CC(C)=O)cc2cc1C(c1ccccc1)C(O)(CCN(C)C)c1cccc2ccccc12 (stereo not given)	> 7 µg/mL	10 µM
COc1cccc(C(c2cc3cc(Br)ccc3nc2OC)C(O)(CCN(C)C)c2cccc(F)c2)c1F (stereo not given)	0.1 µg/mL (≈ 0.175 µM)	–
COc1cccc(C(c2cc3cc(C#N)ccc3nc2OC)C(O)(CCN(C)C)c2cccc(F)c2)c1F (stereo not given)	0.18 µg/mL (≈ 0.348 µM)	–
COc1nc2ccc(CN(C)C)cc2cc1C(c1ccccc1)C(O)(CCN(C)C)c1cccc2ccccc12 (stereo not given)	3.7 µg/mL (≈ 6.93 µM)	4.8 µM
COc1nc2ccc(NC3CCCC3)cc2cc1C(c1ccccc1)C(O)(CCN(C)C)c1cccc2ccccc12 (stereo not given)	1.7 µg/mL (≈ 3.04 µM)	–
COc1nc2ccc(/C=N/O)cc2cc1C(c1ccccc1)C(O)(CCN(C)C)c1cccc2ccccc12 (stereo not given)	6 µg/mL (≈ 11.5 µM)	3.5 µM
COc1cccc(C(c2cc3cc(N4CC5(COC5)C4)ccc3nc2OC)C(O)(CCN(C)C)c2cccc(OC(F)(F)F)c2)c1OC (stereo not given)	0.75 µg/mL (≈ 1.12 µM)	–
COc1cccc(C(c2cc3cc(N4CC5(COC5)C4)ccc3nc2OC)C(O)(CCN(C)C)c2cccc(F)c2)c1OC (stereo not given)	0.66 µg/mL (≈ 1.1 µM)	–
COc1nc2ccccc2cc1C(c1ccccc1)C(O)(CCN(C)C)c1cccc2ccccc12 (stereo not given)	1.9 µg/mL (≈ 3.99 µM)	1.6 µM
COc1cccc(C(c2cc3cc(C#N)ccc3nc2OC)C(O)(CCN(C)C)c2cccc(C)c2)c1F (stereo not given)	0.09 µg/mL (≈ 0.175 µM)	–
COc1nc2ccc(Br)cc2cc1C(c1cccc(F)c1)C(O)(CCN(C)C)c1cccc(OC(F)(F)F)c1 (stereo not given)	0.25 µg/mL (≈ 0.412 µM)	–
COc1cccc([C@H](c2cc3cc(N(C)S(=O)(=O)N(C)C)ccc3nc2OC)[C@@](O)(CCN(C)C)c2cccc(F)c2)c1OC	1.13 µg/mL (≈ 1.76 µM)	–

SMILES	MIC90 [1]	IC50 [2]
COc1nc2ccc(N3CCOCC3)cc2cc1C(c1cccc(F)c1)C(O)(CCN(C)C)c1cccc(OC(F)(F)F)c1 (stereo not given)	0.85 µg/mL (≈ 1.39 µM)	–
C#Cc1ccc2nc(OC)c(C(c3ccccc3)C(O)(CCN(C)C)c3cccc4ccccc34)cc2c1 (stereo not given)	0.48 µg/mL (≈ 0.959 µM)	–
COc1cccc([C@@H](c2cc3cc(N4CC[S+]([O-])CC4)ccc3nc2OC)[C@@](O)(CCN(C)C)c2cccc(F)c2)c1F	> 5 µg/mL	–
COc1cccc(C(c2cc3cc(N4CC5(COC5)C4)ccc3nc2OC)C(O)(CCN(C)C)c2cccc(OC(F)(F)F)c2)c1F (stereo not given)	0.77 µg/mL (≈ 1.17 µM)	–
COc1cccc(C(c2cc3cc(N4CCCCC4)ccc3nc2OC)C(O)(CCN(C)C)c2cccc(OC(F)(F)F)c2)c1F (stereo not given)	2.3 µg/mL (≈ 3.58 µM)	–
COc1cccc([C@](O)(CCN(C)C)[C@H](c2cc3cc(N4CC5(COC5)C4)ccc3nc2OC)c2cccc(OC)c2F)c1	0.87 µg/mL (≈ 1.45 µM)	–
COc1nc2ccc(C(F)(F)F)cc2cc1C(c1ccccc1)C(O)(CCN(C)C)c1cccc2ccccc12 (stereo not given)	0.38 µg/mL (≈ 0.698 µM)	–
COc1nc2ccc(Br)cc2cc1[C@@H](c1ccccc1)[C@@](O)(CCN(C)C)c1cccc2ccccc12 [BEDAQUILINE]	0.09 µg/mL (≈ 0.162 µM)	–
COc1cccc(C(c2cc3cc(OC(F)(F)F)ccc3nc2OC)C(O)(CCN(C)C)c2cccc(OC(F)(F)F)c2)c1F (stereo not given)	1.1 µg/mL (≈ 1.71 µM)	–
C#Cc1ccc2nc(OC)c(C(c3ccccc3)C(O)(CCN(C)C)c3cccc(F)c3)cc2c1 (stereo not given)	0.36 µg/mL (≈ 0.768 µM)	–
COc1cccc(C(c2cc3cc(N4CCOCC4)ccc3nc2OC)C(O)(CCN(C)C)c2cccc(OC)c2OC)c1OC (stereo not given)	2.5 µg/mL (≈ 3.96 µM)	–
COc1cccc([C@@H](c2cc3cc(S(C)(=O)=O)ccc3nc2OC)[C@@](O)(CCN(C)C)c2cccc(F)c2)c1F	2.3 µg/mL (≈ 4.03 µM)	–
CC#Cc1ccc2nc(OC)c(C(c3ccccc3)C(O)(CCN(C)C)c3cccc4ccccc34)cc2c1 (stereo not given)	6.1 µg/mL (≈ 11.9 µM)	7.9 µM
COc1cccc(C(c2cc3cc(N4CCOCC4)ccc3nc2OC)C(O)(CCN(C)C)c2cccc(OC(F)(F)F)c2)c1OC (stereo not given)	0.68 µg/mL (≈ 1.04 µM)	–
COc1cccc([C@@H](c2cc3cc(N4CC5(COC5)C4)ccc3nc2OC)[C@@](O)(CCN(C)C)c2cccc(Cl)c2)c1F	0.31 µg/mL (≈ 0.511 µM)	–
COc1nc2ccc(CN)cc2cc1C(c1ccccc1)C(O)(CCN(C)C)c1cccc2ccccc12 (stereo not given)	> 12 µg/mL	1.7 µM
COc1cccc([C@@H](c2cc3cc(N4CC5(COC5)C4)ccc3nc2OC)[C@@](O)(CCN(C)C)c2cccc(C)c2)c1F	1.1 µg/mL (≈ 1.88 µM)	–
COc1nc2ccc(F)cc2cc1C(c1ccccc1)C(O)(CCN(C)C)c1cccc2ccccc12 (stereo not given)	0.94 µg/mL (≈ 1.9 µM)	–
COc1nc2ccc(CO)cc2cc1C(c1ccccc1)C(O)(CCN(C)C)c1cccc2ccccc12 (stereo not given)	1.6 µg/mL (≈ 3.16 µM)	10 µM
COc1nc2ccc(C#N)cc2cc1C(c1cccc(F)c1)C(O)(CCN(C)C)c1cccc(OC(F)(F)F)c1 (stereo not given)	0.47 µg/mL (≈ 0.849 µM)	–
COc1cccc([C@H](c2cc3cc(N4CCSCC4)ccc3nc2OC)[C@@](O)(CCN(C)C)c2cccc(F)c2)c1OC	0.28 µg/mL (≈ 0.462 µM)	–
COc1nc2ccc(C#N)cc2cc1C(c1ccccc1)C(O)(CCN(C)C)c1cccc(F)c1 (stereo not given)	0.69 µg/mL (≈ 1.47 µM)	–
COc1cccc(C(c2cc3cc(C#N)ccc3nc2OC)C(O)(CCN(C)C)c2cccc(OC(F)(F)F)c2)c1F (stereo not given)	0.26 µg/mL (≈ 0.446 µM)	–
COc1nc2ccc(Br)cc2cc1C(c1ccccc1)C(O)(CCN(C)C)c1cccc(F)c1 (stereo not given)	0.23 µg/mL (≈ 0.439 µM)	–
